Data set [1] is described as follows: Inhibition of Escherichia coli MurD after 30 mins by HPLC analysis. Summed up:
(§1)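 Radioactivity-based ligase assay on E. coli or S. aureus MurD or MurE, run with Tween-20 detergent present to prevent nonspecific inhibition by compound aggregates; IC50 values reported.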

The nature of data set [2]: Inhibition of Staphylococcus aureus MurD after 30 mins by HPLC analysis. Summed up: as §1
A short description of data set [3]: Inhibition of Escherichia coli MurE after 30 mins by HPLC analysis. In short, it runs like this: as §1
Data set [4] is described as follows: Inhibition of Staphylococcus aureus MurE after 30 mins by HPLC analysis. Summed up: as §1
Data set [5] concerns Escherichia coli. In words: Inhibition of Escherichia coli MurE assessed as residual activity at 200 uM after 30 mins by HPLC analysis. In short, it runs like this:
(§2)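 Radioactivity-based ligase assay with Tween-20 detergent present to prevent aggregate-driven inhibition; residual enzyme activity measured with compound at a single fixed concentration of 200 μM or 500 μM.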

For data set [6], the system named is Staphylococcus aureus. Kind of data set: Inhibition of Staphylococcus aureus MurE at 200 uM after 30 mins by HPLC analysis. Summed up:
as §2

In data set [7] the test system is Staphylococcus aureus. Kind of data set: Antimicrobial activity against Staphylococcus aureus ATCC 29213 after 18 to 24 hrs by macrodilution method. The format is functional.
Data set [8] has as its system Staphylococcus aureus. In words: Antimicrobial activity against methicillin-resistant Staphylococcus aureus ATCC 43300 after 18 to 24 hrs by macrodilution method. The class given is functional.
For the next data set, the system named is Enterococcus faecalis. In words: Antimicrobial activity against Enterococcus faecalis ATCC 29212 after 18 to 24 hrs by macrodilution method. The class given is functional.
The test system of data set [9] is Escherichia coli. Kind of data set: Antimicrobial activity against Escherichia coli ATCC 25922 after 18 to 24 hrs by macrodilution method. The format is functional.
For a further data set, the system named is Pseudomonas aeruginosa. In words: Antimicrobial activity against Pseudomonas aeruginosa ATCC 27853 after 18 to 24 hrs by macrodilution method. The format is functional.
In a further data set the test system is HepG2. In words: Cytotoxicity against human HepG2 cells up to 200 uM after 24 hrs by MTT assay. The class given is cell-based. The conditions noted are these: hepg2, 24 h. For orientation: Formazan colour is commonly taken as a measure of viable cells.
The test system of data set [10] is Escherichia coli. In words: Inhibition of Escherichia coli MurE assessed as residual activity at 500 uM after 30 mins by HPLC analysis. Summed up: as §2
Data set [11] concerns Staphylococcus aureus. Kind of data set: Inhibition of Staphylococcus aureus MurE assessed as residual activity at 500 uM after 30 mins by HPLC analysis.

This is an account of results in ChEMBL document CHEMBL2150983, “Dual Inhibitor of MurD and MurE Ligases from Escherichia coli and Staphylococcus aureus” (ACS Med Chem Lett, 2012).

In brackets after ≈: the same amount, converted by molar mass. Activity calls are given as the source filed them. No cut-off for these calls is given here. A value given as a limit tells only on which side of the number the result lay.

For the compound `O=C(O)CC[C@@H](NC(=O)c1cccc(NCc2ccc(/C=C3\SC(=O)NC3=O)cc2)c1)C(=O)O`, the IC50 is 36 µM in data set [1], 100 µM in [2], 200 µM in data set [3] and over 200 µM in [4]. In the data set with Escherichia coli [5], the Activity was 51%. In addition, the inhibition result in the data set with Staphylococcus aureus [6] is “inactive”. Moreover, the MIC with Staphylococcus aureus [7], with Staphylococcus aureus [8], in the data set on Enterococcus faecalis, with Escherichia coli [9] and against Pseudomonas aeruginosa was over 128 µg/mL throughout.
On to `O=C(O)CC[C@@H](NC(=O)c1cccc(NCc2ccc(/C=C3\SC(=S)NC3=O)cc2)c1)C(=O)O`, for which the IC50 worked out at 8.2 µM in data set [1], 6.4 µM in data set [2], 180 µM in data set [3] and 17 µM in [4]. Also, the MIC in the data set on Staphylococcus aureus [7] is 8 µg/mL (≈ 16 µM); with Staphylococcus aureus [8], 8 µg/mL (≈ 16 µM); against Enterococcus faecalis, 64 µg/mL (≈ 128 µM); in the data set on Escherichia coli [9], over 128 µg/mL; in the data set with Pseudomonas aeruginosa it was over 128 µg/mL. In the data set on HepG2, the Activity result was “Non-toxic”.
For `O=C(O)CC[C@@H](NC(=O)c1cccc(CNc2ccc(/C=C3\SC(=O)NC3=O)cc2)c1)C(=O)O`, the IC50 in [1] was 35 µM. The Activity in the data set with Escherichia coli [10] and in the data set on Staphylococcus aureus [11] was 64% throughout.

Usually IC50 stands for the point on the concentration scale where inhibition reaches its midpoint. High values mean weaker potency, low ones greater potency. Usually MIC stands for the lowest concentration that inhibits growth of the organism. The low end stands for a more susceptible organism, the high end for a less susceptible organism.
